Our source for the concentration, Activity and inhibition values is ChEMBL document CHEMBL4706651, “Peripheral Selective Oxadiazolylphenyl Alanine Derivatives as Tryptophan Hydroxylase 1 Inhibitors for Obesity and Fatty Liver Disease” (J Med Chem, 2021).

Calls of active or inactive are those of the source. No cut-off for these calls is given here.

Data set [1] in a line: Drug level in ICR mouse plasma at 10 mg/kg, ip after 1 hr. It counts as ADME, organism-based. Summed up:
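Male ICR mice received 10 mg/kg ip in DMSO/PEG400/saline 5:40:55 (v/v/v), 5 mL/kg. At 1 h, heart blood was spun to plasma. Mice were perfused with heparinized saline, and brains were homogenized in 3 volumes PBS. Analyte was quantified by LC-MS/MS. Brain quantification limit 31.3 ng/g. n = 3; mean SD.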

Data set [2] has as its system Mus musculus. Description: Anti-hepatic steatosis activity in C57BL/6J mouse model of diet-induced obesity assessed as reduction in plasma cholesterol level at 10 mg/kg, ip dosed daily for 8 weeks colorimetry. It counts as functional, organism-based.
The next data set deals with CYP2D6 (Homo sapiens, UniProt P10635). Description: Inhibition of CYP2D6 (unknown origin) at 10 uM relative to control. Format: ADME.
CYP2D6, sequence (P10635 whole entry): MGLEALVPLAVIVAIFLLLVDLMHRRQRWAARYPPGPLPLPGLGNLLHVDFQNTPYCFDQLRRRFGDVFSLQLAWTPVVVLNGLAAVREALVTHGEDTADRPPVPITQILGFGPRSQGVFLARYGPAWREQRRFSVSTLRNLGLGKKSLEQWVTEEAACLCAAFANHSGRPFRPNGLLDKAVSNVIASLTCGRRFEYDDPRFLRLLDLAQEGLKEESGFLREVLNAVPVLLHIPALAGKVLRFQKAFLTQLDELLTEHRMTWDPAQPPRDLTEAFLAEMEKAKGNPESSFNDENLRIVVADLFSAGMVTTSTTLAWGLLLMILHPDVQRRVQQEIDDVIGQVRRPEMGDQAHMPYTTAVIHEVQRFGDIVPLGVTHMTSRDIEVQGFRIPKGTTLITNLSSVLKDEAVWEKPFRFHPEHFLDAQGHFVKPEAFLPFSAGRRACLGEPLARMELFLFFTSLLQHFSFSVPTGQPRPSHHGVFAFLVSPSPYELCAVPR
The subject of data set [3] is Mus musculus. Description: Anti-hepatic steatosis activity in C57BL/6J mouse model of diet-induced obesity assessed as reduction in plasma TG level at 10 mg/kg, ip dosed daily for 8 weeks colorimetry. Format: functional, organism-based.
Data set [4] concerns Mus musculus. The data set is described as follows: Anti-obesity activity in C57BL/6J mouse model of diet-induced obesity assessed as suppression of 5-HT levels in serum at 10 mg/kg, ip dosed daily for 8 weeks by LC-MS/MS analysis. It counts as functional, organism-based. In outline:
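C57BL/6J mice, 12 weeks old, on high-fat diet (60% fat calories) were dosed daily ip with vehicle or 10 mg/kg for eight weeks. Serum was isolated from cardiac-puncture blood and 5-HT was quantified by LC-MS/MS. n = 5/group; means SEM.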

Data set [5] relates to Mus musculus. Description: Anti-hepatic steatosis activity in C57BL/6J mouse model of diet-induced obesity assessed as reduction in hepatic triacylglycerol at 10 mg/kg, ip dosed daily for 8 weeks colorimetry. Format: functional, organism-based.
Data set [6] has as its system Mus musculus. The data set is described as follows: Anti-obesity activity in C57BL/6J mouse model of diet-induced obesity assessed as induction of thermogenic activity by measuring increase in Ucp1 protein expression in iWAT at 10 mg/kg, ip dosed daily for 8 weeks immunohistochemistry. Format: functional, organism-based. In outline: (§1)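 C57BL/6J mice fed a 60% fat-calorie diet from 12 weeks of age, dosed ip daily for eight weeks. For Ucp1 mRNA, total RNA was extracted from BAT or iWAT with TRIzol and analysed by quantitative RT-PCR as relative expression. UCP1 protein was detected by immunohistochemistry on five-micron paraffin sections. n = 5/group.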

Data set [7] has as its system Mus musculus. The data set is described as follows: Anti-obesity activity in C57BL/6J mouse model of diet-induced obesity assessed as induction of thermogenic activity by measuring increase in Ucp1 protein expression in BAT at 10 mg/kg, ip dosed daily for 8 weeks immunohistochemistry. Format: functional, organism-based. In outline:
as §1

For data set [8], the system named is Mus musculus. The data set is described as follows: Anti-obesity activity in C57BL/6J mouse model of diet-induced obesity assessed as increase in multilocular adipocytes at 10 mg/kg, ip dosed daily for 8 weeks by H and E staining based histological analysis. It counts as functional, organism-based. Summed up:
(§2)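 C57BL/6J mice, 12 weeks old, given daily ip vehicle or drug during 8 weeks of high-fat diet (60% fat calories). Sacrificed after 6 h fasting. Five-micron paraffin sections of eWAT, iWAT and BAT were deparaffinized and stained with H&E. Crown-like structures, adipocyte size, lipid droplets and multilocular cells were assessed. Scale bar 100 μm.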

Data set [9] relates to Mus musculus. The data set is described as follows: Anti-obesity activity in C57BL/6J mouse model of diet-induced obesity assessed as reduction in adipocyte size in eWAT at 10 mg/kg, ip dosed daily for 8 weeks by H and E staining based histological analysis. Format: functional, organism-based. In outline:
as §2

Data set [10] has as its target T1, Tryptophan 5-hydroxylase 1 (Homo sapiens) (UniProt P17752).
T1 sequence (whole entry): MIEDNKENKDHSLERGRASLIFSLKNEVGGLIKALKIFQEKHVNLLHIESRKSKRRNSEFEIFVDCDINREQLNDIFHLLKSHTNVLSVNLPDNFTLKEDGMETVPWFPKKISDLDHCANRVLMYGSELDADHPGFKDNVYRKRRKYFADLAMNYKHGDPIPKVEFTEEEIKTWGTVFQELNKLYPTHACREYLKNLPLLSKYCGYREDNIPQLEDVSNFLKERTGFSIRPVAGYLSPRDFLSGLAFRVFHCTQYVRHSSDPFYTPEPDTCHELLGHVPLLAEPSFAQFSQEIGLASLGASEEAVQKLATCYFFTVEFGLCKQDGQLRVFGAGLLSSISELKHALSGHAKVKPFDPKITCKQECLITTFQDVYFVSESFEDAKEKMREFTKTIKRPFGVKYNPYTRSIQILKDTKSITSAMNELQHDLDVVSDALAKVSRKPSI
Description: Inhibition of Tryptophan hydroxylase 1 (unknown origin) at 1 uM incubated for 4 hrs by fluorescence based assay. In outline:
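TPH1 activity was measured with a commercial fluorescence kit. Compound in DMSO was mixed with TPH1 enzyme (320 ng/reaction), then reaction solution was added. The plate was sealed, cooled to 4 °C, shaken and incubated 4 h. Quench solution was added, and fluorescence was read at ex 300 nm / em 360 nm.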

In data set [11] the test system is Mus musculus. Description: Anti-obesity activity in C57BL/6J mouse model of diet-induced obesity assessed as reduction in adipose tissues by measuring iWAT at 10 mg/kg, ip dosed daily for 8 weeks. Format: functional, organism-based. In outline: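 After eight weeks of daily ip dosing at 10 mg/kg with high-fat diet (60% fat calories) in C57BL/6J mice starting at 12 weeks, gross appearance of dissected eWAT, iWAT and BAT was photographed against a 1 cm × 1 cm grid.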

For data set [12], the system named is Mus musculus. The data set is described as follows: Anti-obesity activity in C57BL/6J mouse model of diet-induced obesity assessed as reduction in adipocyte size in iWAT at 10 mg/kg, ip dosed daily for 8 weeks by H and E staining based histological analysis. It counts as functional, organism-based. Summed up: as §2
Data set [13] has as its system Mus musculus. The data set is described as follows: Anti-obesity activity in overnight fasted C57BL/6J mouse model of diet-induced obesity assessed as improvement in glucose tolerance at 1 to 10 mg/kg, ip by intraperitoneal glucose tolerance test. It counts as functional, organism-based. To be noted: dose 1-10 mg/kg. Summed up: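 Twelve-week-old C57BL/6J mice were given daily ip vehicle or 1, 5 or 10 mg/kg for 8 weeks on high-fat diet. After fasting (16 h per legend; "overnight" in methods), they received 2 g/kg D-glucose ip, and blood glucose was read with a glucometer. n = 6/group.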

Data set [14] has as its system Mus musculus. Description: Anti-obesity activity in C57BL/6J mouse model of diet-induced obesity assessed as increase in VO2 at 10 mg/kg, ip dosed daily for 8 weeks by indirect calorimetry. Format: functional, organism-based. In outline: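 Daily ip dosing of C57BL/6J mice on high-fat diet (60% fat calories), starting at 12 weeks of age, for eight weeks. Mice were housed singly in an eight-chamber open-circuit indirect calorimetry system and monitored for 72 h in the fed state. VO2 and VCO2 were recorded. RER = VCO2/VO2; heat production = (3.185 + 1.232 × RER) × VO2. n = 5/group; means SEM.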

In data set [15] the test system is Mus musculus. The data set is described as follows: Anti-obesity activity in C57BL/6J mouse model of diet-induced obesity assessed as suppression of fat mass at 10 mg/kg, ip dosed daily for 8 weeks. It counts as functional, organism-based. In outline:
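High-fat diet (60% fat calories) fed to C57BL/6J mice from 12 weeks old, with daily ip vehicle or drug for 8 weeks. Fat, lean and fluid mass were measured in live mice with a body composition analyzer and expressed as percent. n = 6/group; means SEM.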

Another data set has as its target CYP3A4 (Homo sapiens, UniProt P08684). Description: Inhibition of CYP3A4 (unknown origin) at 10 uM relative to control. Format: ADME.

CYP3A4, sequence (P08684 whole entry): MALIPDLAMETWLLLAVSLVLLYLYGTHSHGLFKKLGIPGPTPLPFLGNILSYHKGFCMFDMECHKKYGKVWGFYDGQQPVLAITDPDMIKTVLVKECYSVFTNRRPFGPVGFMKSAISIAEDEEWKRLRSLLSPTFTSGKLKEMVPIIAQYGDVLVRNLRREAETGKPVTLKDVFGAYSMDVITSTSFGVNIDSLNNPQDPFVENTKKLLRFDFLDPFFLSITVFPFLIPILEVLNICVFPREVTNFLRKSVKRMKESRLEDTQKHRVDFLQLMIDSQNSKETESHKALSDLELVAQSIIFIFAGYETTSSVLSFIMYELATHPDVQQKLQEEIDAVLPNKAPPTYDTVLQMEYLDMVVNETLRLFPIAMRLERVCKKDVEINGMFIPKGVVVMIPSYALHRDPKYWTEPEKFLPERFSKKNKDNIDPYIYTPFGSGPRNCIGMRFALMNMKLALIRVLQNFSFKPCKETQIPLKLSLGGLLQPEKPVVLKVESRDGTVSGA

What is called inhibition is the relative decrease from the control value, in per cent. In [1], `COc1ccc(-c2nc(-c3ccc(C[C@H](N)C(=O)O)cc3)no2)cc1-c1ccc(O)cc1.Cl` came in with a concentration at 1 h of 3110 ng/mL. For the same molecule, the outcome with Mus musculus [2], in the data set on Mus musculus [3], in the data set with Mus musculus [4], with Mus musculus [5], in the data set on Mus musculus [7] and in the data set with Mus musculus [8] was Active. In addition, the result in the data set on Mus musculus [9], with Mus musculus [11], in the data set on Mus musculus [12], with Mus musculus [14] and in the data set on Mus musculus [15] was Active. Besides, the inhibition at 10 µM at CYP2D6 and against CYP3A4 was less than 1% each time. Further, the outcome with Mus musculus [6] was inactive. In data set [10], the inhibition amounted to 100%. Besides, in the data set on Mus musculus [13], the Activity result was “Dose-dependent effect”.
